Experimental findings from the array DNA melting data of Ke et al. (doi:10.1101/2024.01.08.574731) are described below.

A short description of data set [1]: melting temperature; fluorescence melt of hairpins on a sequencing array, two-state fit, raised by 9.35 °C to match UV melts. The settings on record: sodium 0.088 M. In a few lines: (§1)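 In 50 mM Na-HEPES pH 8.0 containing 25 mM NaCl, hairpins from the library on a sequenced MiSeq flow cell were imaged for Cy3 fluorescence at 2.5 °C steps up to 60 °C, with Cy3 and quencher oligos annealed. After normalisation to pre-quench Cy3 and to control constructs, two-state fits with bootstrapping gave melting temperature and folding enthalpy. Four replicates were combined by inverse-variance weighting, and fitted temperatures were shifted up by 9.35 °C to match UV melts.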

A short description of data set [2]: folding enthalpy; higher = less favourable; fluorescence melt of hairpins on a sequencing array, two-state fit. Particulars: sodium 0.088 M. In a few lines:
as §1

For the sequence GCGGGTGGAAACATCCGC ((((.((....)).)))), the Tm in data set [1] is 64 °C. Besides, the folding enthalpy in data set [2] was -43 kcal/mol.
Regarding GCGGGTTTCCGC ((((....)))), the Tm in data set [1] was 59.2 °C. For the same sequence, the folding enthalpy in data set [2] was -28.2 kcal/mol.
The like results for GCGGTACCCGC ((((...)))) were, in that order, 63.3 °C and -18.7 kcal/mol.
As for GCGGTAGCCCGC ((((....)))), the Tm in data set [1] was determined as 62 °C. For the same sequence, the folding enthalpy in data set [2] was -12.3 kcal/mol.
For GCGGTAGGAAACTATCGC (((.(((....))).))), in that order: 53.7 °C and -37.9 kcal/mol.
The like results for GCGGTCAGCCGC ((((....)))) were, in that order, 57.4 °C and -27.7 kcal/mol.
In the case of GCGGTCGAAAGACATCGC ((((((....)))..))), in data set [1], the Tm was determined as 49.1 °C. The folding enthalpy in data set [2] is -20.7 kcal/mol.
With GCGGTCGAAAGACGCGC ((((((....))).))), the Tm in data set [1] worked out at 65.6 °C. Moreover, in data set [2], the folding enthalpy was -30.8 kcal/mol.
For GCGGTCGAAAGACGGCGC ((((((....)))..))), in that order: 63.9 °C and -31.3 kcal/mol.
For GCGGTCGAAAGACGTCGC ((((((....)))..))), in that order: 50.5 °C and -23.7 kcal/mol.
The like results for GCGGTCGAAAGACTCGC ((((((....))).))) were, in that order, 54.6 °C and -29 kcal/mol.
With GCGGTCGAAAGACTTCGC ((((((....)))..))), the Tm in data set [1] was found to be 47.6 °C. Moreover, the folding enthalpy in data set [2] was -21.6 kcal/mol.
Take GCGGTCGGAAACGGCTGC ((.(.((....)).).)): the Tm in data set [1] was 53.4 °C. In addition, in data set [2], the folding enthalpy was -36.8 kcal/mol.
For the sequence GCGGTCTCCCGC ((((....)))), the Tm in data set [1] stood at 55.5 °C. For the same sequence, in data set [2], the folding enthalpy is -33.4 kcal/mol.
The like results for GCGGTGCCCGC ((((...)))) were, in that order, 55.5 °C and -19.3 kcal/mol.
For GCGGTGCGAAAGCAATGC ((..(((....)))..)), the Tm in data set [1] worked out at 59 °C. For the same sequence, the folding enthalpy in data set [2] was -29.2 kcal/mol.
With GCGGTGCGAAAGCCCAGC ((.(.((....)).).)), the Tm in data set [1] turned out to be 54.2 °C. The folding enthalpy in data set [2] was -21.6 kcal/mol.
The like results for GCGGTGCGAAAGCTCGGC ((.(.((....)).).)) were, in that order, 51 °C and -19.1 kcal/mol.
The like results for GCGGTGGCCCGC ((((....)))) were, in that order, 61 °C and -16.3 kcal/mol.
For GCGGTGGCGAAAGCCCGC (((..(((....)))))), in that order: 66.9 °C and -23.3 kcal/mol.
On to GCGGTGGGAAACCGTCGC (((..((....))..))), for which, in data set [1], the Tm is 55.5 °C. Further, the folding enthalpy in data set [2] was -14.3 kcal/mol.
In the case of GCGGTGGGCCGC ((((....)))), the Tm in data set [1] was 65.8 °C. The folding enthalpy in data set [2] is -13.9 kcal/mol.
Turning to GCGGTTCCGAAAGGACGC (((..(((....)))))), the Tm in data set [1] stood at 51.7 °C. For the same sequence, the folding enthalpy in data set [2] is -25 kcal/mol.
The like results for GCGGTTCGCCGC ((((....)))) were, in that order, 64.5 °C and -23.3 kcal/mol.
Consider GCGGTTGCCCGC ((((....)))), for which, in data set [1], the Tm worked out at 62 °C. Besides, the folding enthalpy in data set [2] is -14.9 kcal/mol.
The like results for GCGGTTGGAAACAGCTGC ((.(.((....)).).)) were, in that order, 52.3 °C and -25.9 kcal/mol.
For GCGGTTGGAAACAGTCGC (((..((....))..))), in that order: 44.2 °C and -25.3 kcal/mol.
For GCGGTTGGAAACGACCGC (((((.(....).))))), in that order: 62.9 °C and -48.8 kcal/mol.
GCGTAAACGAAAGTTCGC (((..(((....)))))): in data set [1], the Tm worked out at 48.2 °C. Moreover, the folding enthalpy in data set [2] is -33.7 kcal/mol.
For GCGTAACGAAAGTTCGC (((.(((....)))))), in that order: 55.9 °C and -36.1 kcal/mol.
For GCGTAACGAAAGTTGCGC (((.(((....))).))), in that order: 63 °C and -53 kcal/mol.
As for GCGTAAGAACGC ((((....)))), the Tm in data set [1] came to 49.5 °C. In data set [2], the folding enthalpy is -15.8 kcal/mol.
For GCGTAATCGAAAGATCGC (((..(((....)))))), in that order: 45.6 °C and -25.1 kcal/mol.
As for GCGTACAACGC ((((...)))), the Tm in data set [1] turned out to be 55.6 °C. In data set [2], the folding enthalpy is -22.4 kcal/mol.
The like results for GCGTACACACGC ((((....)))) were, in that order, 51.4 °C and -23.9 kcal/mol.
Take GCGTACCCGAAAGGGCGC (((..(((....)))))): in data set [1], the Tm was 56.4 °C. Besides, in data set [2], the folding enthalpy was -22.1 kcal/mol.
The like results for GCGTACCGAAAGGTCGC (((.(((....)))))) were, in that order, 63.5 °C and -36.5 kcal/mol.
With GCGTACCGACGC ((((....)))), the Tm in data set [1] was 50.9 °C. The folding enthalpy in data set [2] was -22.5 kcal/mol.
The like results for GCGTACGAAAGTAAGCGC ((((((....)))..))) were, in that order, 56.8 °C and -30.9 kcal/mol.
For GCGTACGAAAGTAATCGC ((((((....)))..))), the Tm in data set [1] came out at 44.1 °C. Besides, the folding enthalpy in data set [2] is -23.6 kcal/mol.
The like results for GCGTACGAAAGTAGCGC ((((((....))).))) were, in that order, 68.8 °C and -31.1 kcal/mol.
GCGTACGAAAGTATACGC ((((((....)))..))): in data set [1], the Tm stood at 51.4 °C. Also, in data set [2], the folding enthalpy was -34 kcal/mol.
As for GCGTACGAAAGTATCCGC ((((((....)))..))), the Tm in data set [1] was found to be 38.6 °C. Also, the folding enthalpy in data set [2] was -23.5 kcal/mol.
As for GCGTACGAAAGTATGCGC ((((((....)))..))), the Tm in data set [1] is 58.4 °C. Also, the folding enthalpy in data set [2] is -37.5 kcal/mol.
For GCGTACGGAAACATACGC (((((.(....).))))), in that order: 46.8 °C and -33.8 kcal/mol.
As to GCGTACTGACGC ((((....)))), in data set [1], the Tm came to 52.4 °C. Moreover, the folding enthalpy in data set [2] is -21.9 kcal/mol.
The like results for GCGTAGCGAAAGCCGCGC (((..((....))..))) were, in that order, 61.6 °C and -16.2 kcal/mol.
For GCGTAGCGAAAGCTCGC (((.(((....)))))), in data set [1], the Tm came out at 63.3 °C. Further, in data set [2], the folding enthalpy is -16.4 kcal/mol.
For GCGTAGCGAAAGCTCGGC ((..(((....)))..)), in that order: 39.9 °C and -7.84 kcal/mol.
For GCGTAGGGAAACTTGCGC (((.(.(....).).))), in that order: 42.3 °C and -28.5 kcal/mol.
GCGTAGTCACGC ((((....)))): the Tm in data set [1] worked out at 51.5 °C. Further, in data set [2], the folding enthalpy is -21.2 kcal/mol.
For the sequence GCGTATACGAAAGTACGC (((..(((....)))))), the Tm in data set [1] is 51.6 °C. The folding enthalpy in data set [2] is -35.4 kcal/mol.
GCGTATCCACGC ((((....)))): in data set [1], the Tm is 51.7 °C. Further, the folding enthalpy in data set [2] was -26.4 kcal/mol.
For GCGTATCCGAAAGGACGC (((..(((....)))))), in that order: 50.2 °C and -27.1 kcal/mol.
The like results for GCGTATCGAAAGATGCGC (((.(((....))).))) were, in that order, 66.3 °C and -43.8 kcal/mol.
Regarding GCGTATGGAAACATACAC (.(((((....))))).), in data set [1], the Tm was 36.7 °C. Moreover, the folding enthalpy in data set [2] is -15.8 kcal/mol.
GCGTATGTACGC ((((....)))): in data set [1], the Tm came out at 54.8 °C. The folding enthalpy in data set [2] was -22.4 kcal/mol.
For GCGTATTAACGC ((((....)))), the Tm in data set [1] was found to be 53.8 °C. Further, in data set [2], the folding enthalpy was -22.1 kcal/mol.
For GCGTATTCGAAAGAACGC (((..(((....)))))), in that order: 42.2 °C and -24.4 kcal/mol.
The like results for GCGTCACGACGC ((((....)))) were, in that order, 58.6 °C and -31.7 kcal/mol.
For GCGTCAGCGAAAGCTCGC (((..(((....)))))), in that order: 47.2 °C and -10.1 kcal/mol.
In the case of GCGTCAGGAAACTGGTGC ((..(((....)))..)), in data set [1], the Tm is 41.6 °C. Further, the folding enthalpy in data set [2] is -27.1 kcal/mol.
Turning to GCGTCCCCGAAAGGGCGC (((..(((....)))))), in data set [1], the Tm was found to be 65.2 °C. In addition, the folding enthalpy in data set [2] is -24.3 kcal/mol.
In the case of GCGTCCGAAAGGAGGCGC ((((((....)))..))), the Tm in data set [1] amounted to 67.5 °C. In addition, the folding enthalpy in data set [2] is -36.3 kcal/mol.
As for GCGTCCGAAAGGATACGC ((((((....)))..))), the Tm in data set [1] worked out at 55.5 °C. Also, in data set [2], the folding enthalpy was -29.2 kcal/mol.
Turning to GCGTCCGAAAGGATCGC ((((((....))).))), the Tm in data set [1] was 59.5 °C. The folding enthalpy in data set [2] was -37.8 kcal/mol.
GCGTCCGACGC ((((...)))): the Tm in data set [1] is 53.9 °C. Moreover, in data set [2], the folding enthalpy is -27.1 kcal/mol.
As to GCGTCCGGAAACGAACGC ((((.((....)).)))), the Tm in data set [1] worked out at 54.7 °C. Moreover, in data set [2], the folding enthalpy was -42.8 kcal/mol.
For the sequence GCGTCCGGAAACGGGTGC ((..(((....)))..)), in data set [1], the Tm stood at 51.2 °C. The folding enthalpy in data set [2] is -30.8 kcal/mol.
In the case of GCGTCCTAACGC ((((....)))), in data set [1], the Tm was found to be 54.8 °C. Further, the folding enthalpy in data set [2] was -26.4 kcal/mol.
For GCGTCCTACGC ((((...)))), in that order: 62.5 °C and -20.2 kcal/mol.
For the sequence GCGTCGAAACGC ((((....)))), in data set [1], the Tm amounted to 51.3 °C. Moreover, the folding enthalpy in data set [2] is -18.4 kcal/mol.
Consider GCGTCGCGAAAGCAAAGC ((.(.((....)).).)), for which the Tm in data set [1] was 62.6 °C. Moreover, the folding enthalpy in data set [2] was -21.3 kcal/mol.
As for GCGTCGCGAAAGCAATGC ((.(.((....)).).)), the Tm in data set [1] is 43.9 °C. The folding enthalpy in data set [2] was -21.6 kcal/mol.
Take GCGTCGCGAAAGCGTTGC ((..(((....)))..)): the Tm in data set [1] was 48.6 °C. The folding enthalpy in data set [2] is -17.9 kcal/mol.
As for GCGTCGCGAAAGCTACGC ((((.((....)).)))), in data set [1], the Tm stood at 66.9 °C. For the same sequence, the folding enthalpy in data set [2] was -29.4 kcal/mol.
